Experimental findings from PubChem BioAssay AID504436 (Sanford-Burnham Center for Chemical Genomics, 2011) are described below.

Active and inactive are the calls of the source.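 The calls were made as follows: active = mean IC50 below 20 µM in the confirmatory beta-arrestin antagonist test; inactive = the rest.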 Some results are limits rather than exact numbers.

Chain of Apelin receptor (Homo sapiens) (P35414 whole entry, looked up, the tested form may be a part): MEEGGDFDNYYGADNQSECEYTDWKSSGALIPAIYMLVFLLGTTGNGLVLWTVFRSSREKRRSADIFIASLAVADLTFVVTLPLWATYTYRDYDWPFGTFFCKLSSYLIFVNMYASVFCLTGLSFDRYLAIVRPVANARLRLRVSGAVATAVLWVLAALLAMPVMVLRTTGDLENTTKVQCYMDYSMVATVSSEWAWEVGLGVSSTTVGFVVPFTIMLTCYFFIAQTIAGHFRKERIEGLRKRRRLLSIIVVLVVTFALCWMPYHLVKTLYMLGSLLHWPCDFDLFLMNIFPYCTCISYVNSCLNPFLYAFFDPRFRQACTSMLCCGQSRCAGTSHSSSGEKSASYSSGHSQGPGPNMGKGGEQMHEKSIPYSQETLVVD

This assay addresses Apelin receptor (Homo sapiens) (UniProt P35414). The assay can be described thus: blockers of apelin-13-driven APJ signaling – cell-based, CHO-K1 AGTRL-1, PathHunter luminescence, set 5, SAR follow-up (AID 504436). The following applies: CHO-K1 APJ beta-arrestin PathHunter, antagonist. The essentials: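 System: CHO-K1 PathHunter APJ beta-arrestin cells / Detection: luminescence from beta-gal fragment complementation upon beta-arrestin recruitment / Times: overnight seeding, 90 min exposure at 25 °C, 60 min detection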
Usually IC50 stands for the midpoint of a concentration-inhibition curve. Take `O=C(Oc1coc(CN2CCOCC2)cc1=O)c1ccccc1`: the IC50 was > 79 µM (inactive).
For `Cc1ccnc(SCc2cc(=O)c(NC(=O)c3ccc([N+](=O)[O-])cc3)co2)n1` the value was > 79 µM (inactive).
As to `O=C(Oc1coc(CN2CCOCC2)cc1=O)c1ccc([N+](=O)[O-])cc1`, the IC50 is 16.4 µM.
For `Cc1cc(C)nc(SCc2cc(=O)c(OC(=O)c3ccc(-c4nccs4)cc3)co2)n1` the value was > 79 µM (inactive).
For `O=C(Oc1coc(CSc2ccc(Cl)cc2)cc1=O)c1ccc(Cl)c([N+](=O)[O-])c1` the value was 4.53 µM; for `COc1ccc(SCc2cc(=O)c(OC(=O)c3ccc(Cl)c([N+](=O)[O-])c3)co2)cc1`, 8.27 µM.
To `O=C(Oc1coc(CSc2ccc(OC(F)(F)F)cc2)cc1=O)c1ccc(Cl)c([N+](=O)[O-])c1` belongs “inactive”; to `Cc1ccc(SCc2cc(=O)c(OC(=O)c3ccc(Cl)c([N+](=O)[O-])c3)co2)cc1`, 12.8 µM.
